Results on 99 compounds are retold here after ChEMBL document CHEMBL4513216, “Probing the Open Global Health Chemical Diversity Library for Multistage-Active Starting Points for Next-Generation Antimalarials” (ACS Infect Dis, 2020).

SMILES strings stand for the structures.

The nature of the data set: Toxicity liver stage against HepG2, at 10uM. The settings on record: human, HepG2-A16-CD81EGFP cells; read-out: INHIBITION
Set-up: test concentration 10 uM, cell line HepG2-A16-CD81EGFP. It is filed as cell-based. In outline:
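Uninfected HepG2-A16-CD81EGFP cells, 3 × 10^3 per well, 1536-well, plated on prespotted compound at 10 μM final, parasite-free screening media added to match infected plates; puromycin 10 μM positive, DMSO 0.5% negative; run in parallel with 48 h PbLuc assay at 37 °C, 5% CO2; viability by CellTiter-Glo luminescence, normalized to controls.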
With `O=C(c1cocn1)N1C[C@@H]2CN(Cc3ccco3)CCO[C@@H]2C1`, the cytotoxicity at 10 µM is 5.24%. The result for `CCCOCC(=O)NC1CCc2nc(C)cn2C1` (centres undefined) reads -2.88%; that for `CCOc1cccc(CCNC(=O)NC2CCc3[nH]ncc3C2)n1` (centres undefined), 8.95%; that for `Cc1cnn(CC2CCCCN2CCCS(N)(=O)=O)c1` (centres undefined), 4.02%. Regarding `COc1cc(N2CCO[C@H]3[C@@H](Oc4cccnc4)CC[C@@H]32)ncn1`, the cytotoxicity at 10 µM is -3.33%. The figure for `Cc1ccc(S(=O)(=O)N2CCN(CCCO)CC2)s1` is -9.12%; for `CCNc1ccnc(NCC2(N(C)C)CCOCC2)n1` it is -0.686%; for `COC(=O)c1ccc(C(=O)NCc2ccc(Br)cc2)cn1` it is -23.2%. The result for `Cc1ccc(NC(=O)N2C[C@@H]3CC[C@H]2CN(Cc2cscn2)C3)cc1` reads -7.47%; that for `O=C(c1cccc2c1OCO2)N1CCCC1c1noc(C2CC2)n1` (centres undefined), -23.2%; that for `CCCn1cc(S(=O)(=O)N(C)Cc2nonc2C)c(C)n1`, 12.7%. The figure for `CN1CCN(c2ncccn2)CC12CCC(=O)N(CC1CC1)CC2` (centres undefined) is 2.6%; for `CCCN1CCc2c(C(=O)N(C)Cc3ccccn3)nn(C)c2C1` it is -1.92%. Consider `O=C(C[C@@H]1COC[C@H]2CN(C3CCCC3)C[C@@H]12)N1CCCCO1`, for which the cytotoxicity at 10 µM was 7.92%. The figure for `COc1ccc(C(C)NC(=O)NCCc2ccc(C)nc2)c(OC)c1` (centres undefined) is -1.74%. The result for `Cc1nc2[nH]cc(C(=O)N3CCCCC3c3ccc(F)cc3)c(=O)n2n1` (centres undefined) reads 3.63%. The figure for `Cc1cnc(N2CCOC3(CCCN(C)C3)C2)nc1` (centres undefined) is 8.25%; for `Cc1cc(OCC(=O)NCc2ccc(F)cc2)nnc1C` it is -9.27%. As to `CN(C)c1nccc(C2CCN(C(=O)CO)CC2)n1`, the cytotoxicity at 10 µM is -23.6%. The figure for `CCCc1nc(NCCCn2ccnc2)c2c(n1)c(C)nn2CC` is 8.26%; for `CO[C@@H]1CCN(S(=O)(=O)c2cn(C)cn2)[C@H]1Cc1ccccc1` it is 7.13%.

Turning to `c1cnc(NCCCOC2CCOCC2)nc1`, the cytotoxicity at 10 µM is -2.96%. For the compound `CCOCCC(=O)N(C)CC1Cc2ccccc2CN1C` (centres undefined), the cytotoxicity at 10 µM was -8.77%. The result for `CC(=O)NCCNC(=O)C(c1ccccc1C)N(C)C` (centres undefined) reads 10.6%; that for `CC(C)CCC(=O)NCCc1ccn(-c2ccccc2)n1`, -14.6%. The result for `CCOC(=O)c1cnn(C2CCN(C(=O)CCC(C)C)CC2)c1N` reads -0.12%; that for `Cc1nc(C(=O)N(C)C)nn1-c1ccccc1C(C)C`, -0.665%. The result for `Cc1noc(-c2ccc(N[C@H]3CCCCNC3=O)nc2)n1` reads 0.913%; that for `Cc1nn(CC(=O)N2CCN(c3ccccc3F)CC2)c(C)c1Cl`, -12.6%. Take `CC(C)C(C)(C#N)NC(=O)CN1CCC(c2ccnn2CCO)CC1` (centres undefined): the cytotoxicity at 10 µM is -4.95%. The result for `Cc1cc(C(=O)N2C[C@@H](C(=O)O)[C@H](C(C)C)C2)cs1` reads -10.4%; that for `CCN(Cc1ccoc1)C(=O)C1CN(C(=O)OC(C)(C)C)C1`, -0.743%; that for `CCOCCCNC(=O)c1cc(Br)c2c(c1)OCCO2`, -2.21%.

Take `COC1CCN(Cc2csc(C(C)C)n2)CC1`: the cytotoxicity at 10 µM stood at 3.32%. For the compound `Cc1ccoc1C(=O)NC1CCN(CC(=O)N(C)c2ccccc2)CC1`, the cytotoxicity at 10 µM is -2.93%. The result for `O=C(CCc1ccc(Cl)s1)N1CCCC(N2CCNC2=O)C1` (centres undefined) reads 1.09%; that for `CC(O)c1cccc(N2CCC3(CCC(=O)N(CC(N)=O)C3)CC2)n1` (centres undefined), -2.55%. Take `O=C(NC1CC1)N1CCCC2(CCNC2=O)C1` (centres undefined): the cytotoxicity at 10 µM was 3%. The figure for `COCCN1CCC(NC(=O)Cn2cc(C)c3ccccc32)CC1` is -0.869%; for `O=C(c1ccncc1)N1CCCN(Cc2nnc(C3CC3)o2)CC1` it is 1.91%; for `CC1CCCN(S(=O)(=O)NCCNC(=O)c2ncccc2O)C1` (centres undefined) it is 3.07%. With `CC(=O)N1CCC(C(=O)N(CC(F)F)c2cccc(Cl)c2)CC1`, the cytotoxicity at 10 µM is 5.71%. The figure for `Cc1cccc(-c2ccc(C(=O)NCC3CCCOC3)c(=O)[nH]2)c1` (centres undefined) is -15.7%; for `CSc1ccc(CN(CCO)Cc2nccn2C)cc1` it is 4.98%; for `CCn1cnnc1C1CCN(C(=O)c2cc3c(s2)CCCC3)CC1` it is -1.76%. The result for `Cc1cnc(CNS(=O)(=O)CCC2CCCO2)o1` (centres undefined) reads 9.84%; that for `O=C(NCCc1nc(-c2cccnc2)no1)c1ccc(C2CCCO2)s1` (centres undefined), 11.2%; that for `COc1cc(C2CC(=O)Oc3cc(C)[nH]c(=O)c32)ccc1O` (centres undefined), -8.64%.

As to `CC1CCN(C(=O)c2cn(-c3ccc(C(F)(F)F)cn3)nn2)CC1`, the cytotoxicity at 10 µM is -53.1%. With `COC(=O)CCC(=O)N1CCC2(CN(Cc3cccc(F)c3)C2)C1`, the cytotoxicity at 10 µM is 4.6%. Consider `COCCNc1cc(C(=O)N2CCOCC2)nc(C)n1`, for which the cytotoxicity at 10 µM worked out at 0.598%. The result for `O=S(=O)(CCNCc1ccc(Cl)cc1)N1CCOCC1` reads 4.68%.

For the compound `c1nc(CCC2CCCN2)cc(N2CCCOCC2)n1` (centres undefined), the cytotoxicity at 10 µM came out at 3.91%.

Consider `CC(O)CN1CCC(CNCc2ccccc2Cl)CC1` (centres undefined), for which the cytotoxicity at 10 µM was -11.9%.

`O=C(CN1CCc2cncnc2C1)NC(c1ccccc1)C1CC1` (centres undefined): the cytotoxicity at 10 µM is -9.1%.

Take `CCOc1ccc(C(=O)N2CCCC(n3ccnc3C)C2)cc1OC` (centres undefined): the cytotoxicity at 10 µM is -6.7%. The result for `COc1ccccc1CN(Cc1nc(C)no1)C1CC1` reads 2.77%; that for `O=C1NCCCCC1Sc1ccc(F)cc1F` (centres undefined), -8.01%. For the compound `COc1nn(C)c2c1CCCN(C(=O)c1cccc(C)n1)C2`, the cytotoxicity at 10 µM is -97.3%. The figure for `O=S(=O)(NCCc1ccccc1F)N1CCOCC1` is -1.7%; for `Cn1cnc(S(=O)(=O)N2CCSC3(CCCCC3)C2)c1` it is -5.95%. The result for `CCCc1nc(C)c(C(=O)NCCNc2ncccn2)s1` reads -7.22%; that for `CCc1noc(CNc2cc3c(cc2Cl)OCCO3)n1`, -0.18%. `Cn1cccc1CN1CCc2ncnc(-c3cccnc3)c2CC1`: the cytotoxicity at 10 µM is 9.03%. The figure for `N#Cc1ccnc(N2CCN(CC(O)c3cccc(F)c3)CC2)c1` (centres undefined) is 3.15%; for `CCC(C)Oc1cc(C(=O)Nc2nccs2)ccn1` (centres undefined) it is -6.19%; for `CN(C)c1ccc(C(=O)N(Cc2ccncc2)CC2CCCO2)nn1` (centres undefined) it is 14.2%. The result for `Nc1cc2c(nn1)CCN(C(=O)CC1CCCC1)C2` reads -6.31%. The figure for `CN1CCN(C(=O)C2CCN(c3cccnn3)C2)CC1` (centres undefined) is -32.4%.

In the case of `Cc1cc(C)n(CC2CCCN2C(=O)c2ccc3c(c2)nnn3C)n1` (centres undefined), the cytotoxicity at 10 µM was -17.3%. The figure for `COCCN1CCC2(CC1)CC1(CCN(S(C)(=O)=O)CC1)N(C)C2=O` is 0.964%. The figure for `O=C(c1ccc2[nH]nnc2c1)N1CC[C@H](O)[C@]2(CCCO2)C1` is -2.98%; for `CC(=O)Nc1ccc(CNC2COc3c2ccc(C)c3C)cc1` (centres undefined) it is 6.56%. Turning to `NC(=O)C1CCN(C(=O)c2ccccc2OCc2ccncc2)CC1`, the cytotoxicity at 10 µM was determined as 1.02%.

On to `CN(CC(=O)Nc1ccccc1)C(=O)CN(C)c1ccc(Cl)cn1`, for which the cytotoxicity at 10 µM was -1.83%. For the compound `NC(=O)CN(Cc1cccc(Oc2ccccc2)c1)C(=O)C1CC1`, the cytotoxicity at 10 µM turned out to be 4.59%. The figure for `NC1(C(=O)NCC2CCCN(Cc3ccccc3F)C2)CCCC1` (centres undefined) is -43.2%. Regarding `CCOc1ccc(CN(C)C(=O)NC(C)c2nncn2C)cc1` (centres undefined), the cytotoxicity at 10 µM came to 8.62%. In the case of `O=C(Cn1nc(N2CCOCC2)ccc1=O)Nc1nccs1`, the cytotoxicity at 10 µM is -1.47%. The result for `Cn1cnnc1CCC(=O)N1CCCC(OCc2cccnc2)C1` (centres undefined) reads 2.66%; that for `Cc1cc(C)n(CC2CN(CC(=O)Nc3c(C)n[nH]c3C)CCO2)n1` (centres undefined), -9.86%. The figure for `CC1CN(CC(=O)N2CCCC2)CCN1c1ccc2nncn2n1` (centres undefined) is -5.46%. The figure for `CC(=O)N1CCCC1C(=O)NCCOc1ccc(C(C)C)cc1` (centres undefined) is -5.26%. As to `COC(=O)c1cc2c(=O)n(C3CC3)ccc2nc1C`, the cytotoxicity at 10 µM was -47%. For the compound `CCC(=O)N1CCC(NCc2cc(C(F)(F)F)ccc2Cl)C1` (centres undefined), the cytotoxicity at 10 µM is -4.04%.

Take `CC(C)(C)c1cc(CN2CCOC(CCc3ccccc3)C2)n[nH]1` (centres undefined): the cytotoxicity at 10 µM is -5.34%. The figure for `COc1cc(CNCC(O)c2ccccc2)cc2c1OCO2` (centres undefined) is -13%; for `Clc1ccc(N2CCC(C3CCN(Cc4cccnc4)CC3)C2)nc1` (centres undefined) it is 13.5%; for `CCN(Cc1ccc(-c2ccccn2)cc1)C1CCS(=O)(=O)C1` (centres undefined) it is -9.25%. The result for `Cc1cnn(CCNCc2csc(C)n2)c1` reads 5.79%; that for `Cc1cc(CN2CCC(C3Nc4ccccc4S(=O)(=O)N3)CC2)oc1C` (centres undefined), 4.22%; that for `O=C(Nc1ccccc1)N1CCn2nnc(COc3cccnc3)c2C1`, -2.03%. The result for `COC(=O)C(NC(=O)COC1CCCC1)c1cc(F)ccc1F` (centres undefined) reads -9.06%. Turning to `Cc1ccnn1CCNC(=O)C1CCN(S(=O)(=O)c2ccc(F)cc2)C1` (centres undefined), the cytotoxicity at 10 µM was -32%.

Turning to `CC(=O)NCCNC(=O)CN1CCCC1c1c(C)nn(C)c1C` (centres undefined), the cytotoxicity at 10 µM was -25.1%. For the compound `O=C(NCCc1cccnc1)NCCc1cccs1`, the cytotoxicity at 10 µM is -1.51%. With `N#Cc1ccc(OC2CCN(C(=O)COCC3CCCO3)CC2)cc1` (centres undefined), the cytotoxicity at 10 µM was determined as 12.9%. As to `CN(CCOc1cccc(F)c1)Cc1nc2c(cnn2C)c(=O)[nH]1`, the cytotoxicity at 10 µM is -0.966%. Consider `CCc1noc(C)c1C(=O)N1CCCN(Cc2cscn2)CC1`, for which the cytotoxicity at 10 µM was -0.448%.
